Results from ChEMBL document CHEMBL1671867, “Novel polymyxin derivatives carrying only three positive charges are effective antibacterial agents” (Antimicrob Agents Chemother, 2008).
Converted amounts (≈) assume the structure as drawn. Values belong to the compound of their own block, whether it stands above or below them. The source made the active and inactive calls. The rule behind the calls is not given here.

Experiments:
Klebsiella pneumoniae [1] = test: Antibacterial activity against Klebsiella pneumoniae by CLSI M7-A7 agar dilution method; type: functional
Outline: (§1)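 Agar dilution on Mueller-Hinton agar with test substance at 0.25 to 32 μg/ml in twofold steps. Spots of about 10^4 CFU applied with a multipoint inoculator.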

Escherichia coli [2] = test: Antibacterial activity against Escherichia coli IH3080 assessed as growth inhibition at 10 ug after 18 hrs by […] in presence of 1 ug/ml rifampin; type: functional
Pseudomonas aeruginosa = test: Antibacterial activity against Pseudomonas aeruginosa ATCC 27853 by CLSI M7-A7 agar dilution method; type: functional; outline: as §1
Escherichia coli [3] = test: Antibacterial activity against Escherichia coli IH3080 assessed as reduction in bacterial count at 2 ug/ml using 2 day old compound stock solution; type: functional; parameters: scale not given: the % may be the effect or the level left
Escherichia coli [4] = test: Antibacterial activity against Escherichia coli IH3080 by CLSI M7-A7 agar dilution method; type: functional
Escherichia coli [5] = test: Antibacterial activity against Escherichia coli IH3080 assessed as growth inhibition at 10 ug after 18 hrs by […]; type: functional
Enterobacter cloacae [6] = test: Antibacterial activity against Enterobacter cloacae ATCC 23355 by CLSI M7-A7 agar dilution method; type: functional
Serratia marcescens = test: Antibacterial activity against Serratia marcescens ATCC 8100 by CLSI M7-A7 agar dilution method; type: functional; outline: as §1
Escherichia coli [7] = test: Antibacterial activity against Escherichia coli SC 9253 by CLSI M7-A7 agar dilution method; type: functional; outline: as §1
Enterobacter cloacae [8] = test: Antibacterial activity against Enterobacter cloacae CCUG52947 by CLSI M7-A7 agar dilution method; type: functional
Acinetobacter baumannii [9] = test: Antibacterial activity against Acinetobacter baumannii by CLSI M7-A7 agar dilution method; type: functional
Klebsiella pneumoniae [10] = test: Antibacterial activity against Klebsiella pneumoniae CCUG45421 by CLSI M7-A7 agar dilution method; type: functional; outline: as §1
Citrobacter freundii = test: Antibacterial activity against Citrobacter freundii ATCC 8090 by CLSI M7-A7 agar dilution method; type: functional
Klebsiella oxytoca [11] = test: Antibacterial activity against Klebsiella oxytoca ATCC 13182 by CLSI M7-A7 agar dilution method; type: functional; outline: as §1
Escherichia coli [12] = test: Antibacterial activity against Escherichia coli ATCC […] by CLSI M7-A7 agar dilution method; type: functional
Acinetobacter baumannii [13] = test: Antibacterial activity against Acinetobacter baumannii ATCC 19606 by CLSI M7-A7 agar dilution method; type: functional
Klebsiella oxytoca [14] = test: Antibacterial activity against Klebsiella oxytoca CCUG51683 by CLSI M7-A7 agar dilution method; type: functional; outline: as §1
Escherichia coli [15] = test: Antibacterial activity against Escherichia coli SC 9252 by CLSI M7-A7 agar dilution method; type: functional
Enterobacter cloacae [16] = test: Antibacterial activity against Enterobacter cloacae by CLSI M7-A7 agar dilution method; type: functional
Staphylococcus aureus = test: Antibacterial activity against Staphylococcus aureus ATCC 25923 by CLSI M7-A7 agar dilution method; type: functional; outline: as §1
Candida albicans = test: Antibacterial activity against Candida albicans ATCC 28366 by CLSI M7-A7 agar dilution method; type: functional
Escherichia coli [17] = test: Antibacterial activity against Escherichia coli by CLSI M7-A7 agar dilution method; type: functional; outline: as §1
Escherichia coli [18] = test: Antibacterial activity against Escherichia coli IH3080 assessed as reduction in bacterial count at 2 ug/ml using fresh compound stock solution; type: functional, organism-based

MIC (Klebsiella pneumoniae [1]): 1 µg/mL (≈ 0.929 µM) | MIC (Pseudomonas aeruginosa): 8 µg/mL (≈ 7.43 µM) | MIC (Escherichia coli [4]): 1 µg/mL (≈ 0.929 µM) | MIC (Enterobacter cloacae [6]): 2 µg/mL (≈ 1.86 µM) | MIC (Serratia marcescens): > 32 µg/mL | MIC (Escherichia coli [7]): > 32 µg/mL | MIC (Enterobacter cloacae [8]): 2 µg/mL (≈ 1.86 µM) | MIC (Acinetobacter baumannii [9]): 4 µg/mL (≈ 3.72 µM) | MIC (Klebsiella pneumoniae [10]): 4 µg/mL (≈ 3.72 µM) | MIC (Citrobacter freundii): 2 µg/mL (≈ 1.86 µM) | MIC (Klebsiella oxytoca [11]): 2 µg/mL (≈ 1.86 µM) | MIC (Escherichia coli [12]): 1 µg/mL (≈ 0.929 µM) | MIC (Acinetobacter baumannii [13]): 8 µg/mL (≈ 7.43 µM) | MIC (Klebsiella oxytoca [14]): 2 µg/mL (≈ 1.86 µM) | MIC (Escherichia coli [15]): 32 µg/mL (≈ 29.7 µM) | MIC (Enterobacter cloacae [16]): 2 µg/mL (≈ 1.86 µM) | MIC (Staphylococcus aureus): > 32 µg/mL | MIC (Candida albicans): > 32 µg/mL | MIC (Escherichia coli [17]): 0.5 µg/mL (≈ 0.465 µM)
Compound: CCCCCCCC(=O)N[C@H](C(=O)N[C@H](CO)C(=O)N[C@H]1CCNC(=O)[C@H]([C@@H](C)O)NC(=O)[C@H](CCN)NC(=O)[C@H](CCN)NC(=O)[C@H](CC(C)C)NC(=O)[C@@H](Cc2ccccc2)NC(=O)[C@H](CCN)NC1=O)[C@@H](C)O
inhibition zone (IZ) (Escherichia coli [2]): 214 mm2 | Activity (Escherichia coli [3]): 98% | inhibition zone (IZ) (Escherichia coli [5]): 171 mm2

Compound: CCCCCCCC(=O)N[C@H](C(=O)N[C@H](CO)C(=O)N[C@H]1CCNC(=O)[C@H]([C@@H](C)O)NC(=O)[C@H](CCN)NC(=O)[C@H](CCN)NC(=O)[C@H](CC(C)C)NC(=O)[C@H](Cc2ccccc2)NC(=O)[C@H](CCN)NC1=O)[C@@H](C)O
Activity (Escherichia coli [18]): Active
